The record followed here is ChEMBL document CHEMBL3758162, “Synthesis, biological characterization and molecular modeling insights of spirochromanes as potent HDAC inhibitors” (Eur J Med Chem, 2016).

For one data set, the system named is K562. The data set is described as follows: Antiproliferative activity against human K562 cells assessed as cell viability after 72 hrs by CellTitre-Glo luminescent assay. The settings on record: Homo sapiens, K562, 72 h. It counts as functional, cell-based.
A further data set has as its system A549. Kind of data set: Antiproliferative activity against human A549 cells assessed as cell viability after 72 hrs by CellTitre-Glo luminescent assay. The note with it: Homo sapiens, A549, 72 h. It counts as functional, cell-based.
Data set [1] in a line: Metabolic stability in human liver microsomes assessed as compound remaining at 1 uM preincubated for 10 mins measured after 30 mins by LC-MS/MS analysis. It counts as ADME. The note with it: liver microsomes, read-out: Stability. A digest of the protocol: (§1)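 Compound at 1 µM pre-incubated 10 min at 37 °C in potassium phosphate buffer pH 7.4 with 0.5 mg/mL mouse or human hepatic microsomes. Parent quantified by LC-MS/MS (ESI+, MRM, verapamil internal standard). % remaining = peak area at 30 min / area at 0 min × 100; n≥2, mean.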

A further data set deals with Histone deacetylase. Kind of data set: Inhibition of HDAC in human HeLa cells nuclear extract using Fluor de lys as substrate after 15 mins by fluorometric analysis. It counts as cell-based.
Data set [2] can be described thus: Antiproliferative activity against human HCT116 cells assessed as cell viability after 72 hrs by CellTitre-Glo luminescent assay. The class given is functional, cell-based, HCT-116. The settings on record: Homo sapiens, HCT-116, 72 h.
A short description of data set [3]: Metabolic stability in mouse liver microsomes assessed as compound remaining at 1 uM preincubated for 10 mins measured after 30 mins by LC-MS/MS analysis. The class given is ADME. The settings on record: liver microsomes, read-out: Stability. An outline of the steps: as §1
In the next data set the target is CYP2C19 (Homo sapiens, UniProt P33261). The data set is described as follows: Inhibition of human CYP2C19 using 3-cyano-7-ethoxycoumarin as substrate at 10 uM after 30 mins by fluorimetric analysis. The settings on record: probe 3-cyano-7-ethoxycoumarin. It counts as ADME. A digest of the protocol:
(§2)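 Test compounds at 10 µM in potassium phosphate buffer pH 7.4 with NADPH regenerating system (final 1.3 mM NADP⁺, 3.3 mM glucose 6-phosphate, 0.4 U/ml G6PDH); reaction started at 37 °C by adding Supersomes isoenzyme plus substrate. Enzyme and substrate amounts: CYP1A2 0.5 pmol, 5 µM CEC; CYP2C19 0.5 pmol, 25 µM CEC; CYP3A4 1 pmol, 50 µM BFC; CYP2D6 1.5 pmol, 1.5 µM AMMC. Stopped with acetonitrile/Tris base; fluorescence read; % inhibition versus enzyme without inhibitor; n≥2, mean.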

The nature of data set [4]: Solubility of the compound at pH 4.5. The class given is physicochemical. The note with it: buffer.
A further data set concerns the target T1, CYP1A2 (Homo sapiens, UniProt P05177).
T1 sequence (P05177 whole entry): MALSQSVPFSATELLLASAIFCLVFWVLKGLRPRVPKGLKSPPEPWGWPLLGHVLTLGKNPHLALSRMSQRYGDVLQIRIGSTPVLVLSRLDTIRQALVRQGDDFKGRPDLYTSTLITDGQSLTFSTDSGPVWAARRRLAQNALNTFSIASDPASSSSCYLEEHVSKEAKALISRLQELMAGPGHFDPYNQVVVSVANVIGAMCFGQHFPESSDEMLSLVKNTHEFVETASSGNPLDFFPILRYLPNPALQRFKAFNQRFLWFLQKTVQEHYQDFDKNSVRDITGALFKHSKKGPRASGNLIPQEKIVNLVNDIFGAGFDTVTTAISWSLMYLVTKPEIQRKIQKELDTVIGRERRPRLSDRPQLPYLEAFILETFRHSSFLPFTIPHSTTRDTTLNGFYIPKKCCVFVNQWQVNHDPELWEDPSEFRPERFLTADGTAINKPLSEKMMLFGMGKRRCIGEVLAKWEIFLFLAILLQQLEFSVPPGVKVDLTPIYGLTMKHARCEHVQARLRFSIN
Kind of data set: Inhibition of human CYP1A2 using 3-cyano-7-ethoxycoumarin as substrate at 10 uM after 15 mins by fluorimetric analysis. The class given is ADME. The note with it: probe 3-cyano-7-ethoxycoumarin. A digest of the protocol:
as §2

For a further data set, the target named is CYP2D6 (Homo sapiens, UniProt P10635). The data set is described as follows: Inhibition of human CYP2D6 using 3-[2-(N,N-diethyl-N-methylamino)ethyl]-7-methoxy-4-methylcoumarin as substrate at 10 uM after 30 mins by fluorimetric analysis. The class given is ADME. An outline of the steps:
as §2

The target in another data set is CYP3A4 (Homo sapiens, UniProt P08684). Kind of data set: Inhibition of human CYP3A4 using 7-benzyloxy-4-(trifluoromethyl)-coumarin as substrate at 10 uM after 30 mins by fluorimetric analysis. The note with it: probe 7-benzyloxy-4-(trifluoromethyl)-coumarin. It counts as ADME. An outline of the steps: as §2
CYP3A4, sequence (P08684 whole entry): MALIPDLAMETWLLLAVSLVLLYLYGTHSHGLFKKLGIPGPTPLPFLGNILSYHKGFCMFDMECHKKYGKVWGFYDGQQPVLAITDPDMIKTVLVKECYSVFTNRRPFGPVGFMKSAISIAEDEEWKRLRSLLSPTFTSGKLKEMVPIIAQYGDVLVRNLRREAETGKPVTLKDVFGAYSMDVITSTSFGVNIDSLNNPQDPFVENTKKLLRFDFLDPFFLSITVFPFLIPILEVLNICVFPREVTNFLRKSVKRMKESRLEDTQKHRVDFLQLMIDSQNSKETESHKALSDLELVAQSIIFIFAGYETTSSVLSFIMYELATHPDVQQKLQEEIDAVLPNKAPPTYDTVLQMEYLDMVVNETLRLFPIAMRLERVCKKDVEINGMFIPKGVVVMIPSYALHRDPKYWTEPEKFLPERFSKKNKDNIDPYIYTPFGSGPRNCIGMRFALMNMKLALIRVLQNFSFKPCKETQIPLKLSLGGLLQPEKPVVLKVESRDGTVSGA

Molecules are shown by their SMILES.

Usually IC50 stands for the concentration at which inhibition is half-maximal. The inhibition is the percentage by which the read-out fell short of the control. The low end stands for little suppression, the high end for strong suppression. As usually defined, the solubility is the concentration that dissolves in the medium under given conditions. Lower therefore signals little dissolved substance.

CYP2D6, sequence (P10635 whole entry): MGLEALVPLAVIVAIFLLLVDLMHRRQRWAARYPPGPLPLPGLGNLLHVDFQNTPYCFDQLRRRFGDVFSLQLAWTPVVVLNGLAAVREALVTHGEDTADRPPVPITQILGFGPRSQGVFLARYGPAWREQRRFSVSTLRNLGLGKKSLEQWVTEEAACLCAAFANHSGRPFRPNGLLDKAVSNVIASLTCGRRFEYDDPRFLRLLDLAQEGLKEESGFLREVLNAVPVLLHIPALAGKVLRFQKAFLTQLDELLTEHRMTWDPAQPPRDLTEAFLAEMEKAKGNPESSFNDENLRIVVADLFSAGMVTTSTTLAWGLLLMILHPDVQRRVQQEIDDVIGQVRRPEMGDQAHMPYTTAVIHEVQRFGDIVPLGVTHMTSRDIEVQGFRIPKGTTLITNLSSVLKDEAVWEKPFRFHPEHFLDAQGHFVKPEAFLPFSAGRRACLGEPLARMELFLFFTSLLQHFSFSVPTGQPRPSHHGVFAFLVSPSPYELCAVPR
CYP2C19, sequence (P33261 whole entry): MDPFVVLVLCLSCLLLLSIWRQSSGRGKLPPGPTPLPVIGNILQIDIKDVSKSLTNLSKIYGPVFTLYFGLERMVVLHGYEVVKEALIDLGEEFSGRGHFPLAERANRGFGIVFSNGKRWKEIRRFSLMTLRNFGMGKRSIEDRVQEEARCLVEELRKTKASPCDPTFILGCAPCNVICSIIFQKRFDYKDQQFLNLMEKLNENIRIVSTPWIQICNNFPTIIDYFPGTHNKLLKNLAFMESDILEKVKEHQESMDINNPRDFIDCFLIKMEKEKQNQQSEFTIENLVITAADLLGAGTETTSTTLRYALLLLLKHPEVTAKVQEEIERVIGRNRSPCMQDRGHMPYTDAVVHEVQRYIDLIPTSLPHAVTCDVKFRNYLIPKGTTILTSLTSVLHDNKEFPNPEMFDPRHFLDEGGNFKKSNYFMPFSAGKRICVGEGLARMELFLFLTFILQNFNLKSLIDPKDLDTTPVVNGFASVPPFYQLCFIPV

Regarding `Cn1cc(CN2CCCC3(CC(=O)c4cc(/C=C/C(=O)NO)ccc4O3)C2)c2ccccc21` (racemic), the IC50 in the data set with K562 stood at 147 nM; with A549, 425 nM; on Histone deacetylase it was 183 nM; in data set [2], 78 nM. The remaining at 0.5 h, 1 µM in data set [1] was determined as 19%; in data set [3], 23%.
With `Cn1cc(CN2CC3(CC(=O)c4cc(/C=C/C(=O)NO)ccc4O3)C2)c2ccccc21`, the IC50 in the data set on K562 is 46 nM; with A549 it was 242 nM; on Histone deacetylase it was 62 nM; in [2], 78 nM. Besides, the inhibition at 0.5 h, 10 µM on CYP2C19 turned out to be 68%; at CYP2D6, 74%; against CYP3A4 it was 84%. The solubility in data set [4] was above 500 µM. Further, the inhibition at 0.25 h, 10 µM against CYP1A2 was found to be 8%. The remaining at 0.5 h, 1 µM in data set [1] amounted to 51%; in data set [3], 27%.
Regarding `O=C(/C=C/c1ccc2c(c1)C(=O)CC1(CCN(CCc3ccccc3)C1)O2)NO` (racemic), the IC50 in the data set on K562 is 102 nM; with A549 it was 272 nM; against Histone deacetylase, 27 nM; in data set [2], 43 nM. The inhibition at 0.5 h, 10 µM came to 59% at CYP2C19, 41% on CYP2D6 and 64% at CYP3A4. This molecule showed a solubility in data set [4] above 500 µM. The inhibition at 0.25 h, 10 µM against CYP1A2 was found to be 5%. Further, the remaining at 0.5 h, 1 µM in [1] and in data set [3] was 31% throughout.
Take `CN1CCCC2(CC(=O)c3cc(/C=C/C(=O)NO)ccc3O2)C1` (racemic): the IC50 in the data set on K562 stood at 56 nM; with A549, 103 nM; against Histone deacetylase it was 237 nM; in [2], 63 nM. Besides, the values for the inhibition at 0.5 h, 10 µM at CYP2C19, against CYP2D6 and against CYP3A4 were 12%, 14% and 51%, respectively. In data set [4], this molecule returned a solubility above 500 µM. Besides, at CYP1A2, the inhibition at 0.25 h, 10 µM worked out at 5%. For the same molecule, the values for the remaining at 0.5 h, 1 µM in data set [1] and in data set [3] were 42% and 72%, respectively.
On to `Cn1cc(CN2CCC3(CC(=O)c4cc(/C=C/C(=O)NO)ccc4O3)C2)c2ccccc21` (racemic), for which the IC50 stood at 51 nM in the data set with K562, 180 nM in the data set with A549, 85 nM on Histone deacetylase and 47 nM in data set [2]. Further, the remaining at 0.5 h, 1 µM in data set [1] is 16%; in data set [3] it was 8%.
With `O=C(CCCCCCC(=O)Nc1ccccc1)NO` [VORINOSTAT], the inhibition at 0.5 h, 10 µM at CYP2C19 amounted to 69%; at CYP2D6, 25%; at CYP3A4 it was 35%. At CYP1A2, this molecule registered an inhibition at 0.25 h, 10 µM of 25%. Besides, the remaining at 0.5 h, 1 µM in data set [1] is 93%; in [3], 82%.
Turning to `CN1CCCC2(CC1)CC(=O)c1cc(/C=C/C(=O)NO)ccc1O2` (racemic), the IC50 with K562 was found to be 329 nM; with A549, 534 nM; at Histone deacetylase it was 114 nM; in data set [2] it was 98 nM. The inhibition at 0.5 h, 10 µM against CYP2C19 was found to be 9%; at CYP2D6 it was 5%; at CYP3A4, 12%. This molecule also gave a solubility in data set [4] above 500 µM. This molecule showed an inhibition at 0.25 h, 10 µM against CYP1A2 of 5%. Also, the remaining at 0.5 h, 1 µM in data set [1] was 79%; in data set [3], 62%.
For the molecule `CC(=O)N1CCCC2(CC1)CC(=O)c1cc(/C=C/C(=O)NO)ccc1O2` (racemic), the IC50 in the data set on K562 is 5180 nM; in the data set on A549, 20100 nM; against Histone deacetylase it was 323 nM; in [2], 3510 nM.
In the case of `Cn1cc(CN2CCCC3(CC2)CC(=O)c2cc(/C=C/C(=O)NO)ccc2O3)c2ccccc21` (racemic), the IC50 in the data set on K562 came out at 46 nM; in the data set with A549, 260 nM; on Histone deacetylase, 114 nM; in [2], 60 nM. The remaining at 0.5 h, 1 µM was below 30% in data set [1] and 19% in data set [3].
For the molecule `O=C(/C=C/c1ccc2c(c1)C(=O)CC1(CCCNCC1)O2)NO` (racemic), the IC50 in the data set with K562 worked out at 5990 nM; with A549 it was 3120 nM; on Histone deacetylase, 134 nM; in data set [2], 1080 nM.
Take `O=C(/C=C/c1ccc2c(c1)C(=O)CC1(CCCN(Cc3ccc(F)cc3)CC1)O2)NO` (racemic): the IC50 with K562 is 144 nM; in the data set with A549, 333 nM; against Histone deacetylase, 149 nM; in data set [2], 63 nM. The remaining at 0.5 h, 1 µM in data set [1] stood at 11%; in data set [3] it was 25%.
For `O=C(/C=C/c1ccc2c(c1)C(=O)CC1(CCNC1)O2)NO` (racemic), the IC50 in the data set with K562 worked out at 4140 nM; in the data set on A549, 2320 nM; against Histone deacetylase, 131 nM; in [2], 2270 nM.
Consider `CCOC(=O)N1CC2(CC(=O)c3cc(/C=C/C(=O)NO)ccc3O2)C1`, for which the IC50 stood at 1880 nM in the data set on K562, 4870 nM in the data set on A549, 286 nM against Histone deacetylase and 1230 nM in data set [2].
Regarding `O=C(/C=C/c1ccc2c(c1)C(=O)CC1(CCN(Cc3ccc(F)cc3)C1)O2)NO` (stereo not drawn), the IC50 with K562 came out at 283 nM; in the data set with A549, 642 nM; against Histone deacetylase, 196 nM; in data set [2], 178 nM.
For `CC(=O)N1CCCC2(CC(=O)c3cc(/C=C/C(=O)NO)ccc3O2)C1` (racemic), in that order: 5600 nM, 14500 nM, 207 nM and 3240 nM.
Regarding `O=C(/C=C/c1ccc2c(c1)C(=O)CC1(CCCN(CCc3ccccc3)C1)O2)NO` (racemic), the IC50 with K562 was determined as 106 nM; with A549, 157 nM; at Histone deacetylase, 1 nM; in data set [2], 52 nM. The remaining at 0.5 h, 1 µM in data set [1] is 16%; in [3], 19%.
As for `O=C(/C=C/c1ccc2c(c1)C(=O)CC1(CCCN(C(=O)c3ccccc3)C1)O2)NO` (racemic), the IC50 was 2010 nM in the data set on K562, 4130 nM in the data set with A549, 165 nM against Histone deacetylase and 1330 nM in data set [2].
For `O=C(/C=C/c1ccc2c(c1)C(=O)CC1(CN(C(=O)c3ccccc3)C1)O2)NO`, the IC50 in the data set on K562 amounted to 376 nM; in the data set with A549, 1330 nM; at Histone deacetylase it was 81 nM; in data set [2], 294 nM.
Regarding `O=C(/C=C/c1ccc2c(c1)C(=O)CC1(CN(Cc3ccccc3)C1)O2)NO`, the IC50 in the data set with K562 came out at 175 nM; in the data set with A549, 245 nM; on Histone deacetylase it was 67 nM; in data set [2], 76 nM. Also, the inhibition at 0.5 h, 10 µM turned out to be 40% on CYP2C19, 64% on CYP2D6 and 53% against CYP3A4. The molecule also yielded a solubility in data set [4] above 500 µM. In addition, the inhibition at 0.25 h, 10 µM against CYP1A2 was 5%. Besides, the remaining at 0.5 h, 1 µM in data set [1] and in data set [3] was 44% in each case.
Regarding `O=C(/C=C/c1ccc2c(c1)C(=O)CC1(CCCN(CCc3ccccc3)CC1)O2)NO` (racemic), the IC50 was found to be 188 nM in the data set with K562, 184 nM in the data set on A549, 56 nM against Histone deacetylase and 62 nM in data set [2]. The inhibition at 0.5 h, 10 µM against CYP2C19 turned out to be 81%; against CYP2D6, 52%; against CYP3A4 it was 41%. Also, the solubility in data set [4] was above 500 µM. Besides, the inhibition at 0.25 h, 10 µM against CYP1A2 is 5%. In addition, the remaining at 0.5 h, 1 µM in [1] amounted to 27%; in data set [3], 39%.
As to `O=C(/C=C/c1ccc2c(c1)C(=O)CC1(CCCNC1)O2)NO` (racemic), the IC50 in the data set on K562 came to 555 nM; with A549 it was 714 nM; against Histone deacetylase it was 136 nM; in data set [2] it was 228 nM.
